This is an account of results in ChEMBL document CHEMBL1122632, “Synthesis and antitumor activity of cis-dichloroplatinum (II)-N-aminated nucleoside complexes” (J Med Chem, 1984).

The test system of test [1] is Mus musculus. Kind of test: Blood urea nitrogen values in ICR mice after intraperitoneal administration at an equivalent molar dose of the LD50 of […](13 mg/kg) on day 3. The class given is functional, organism-based. Put shortly:
(§1)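 ICR mice (25-30 weeks, 39 ± 4 g), 5-6 per group, given one ip dose of 0.043 mmol/kg, equimolar to 13 mg/kg cis-DDP. On days 3, 6 and 9, blood was drawn from the heart under ether anesthesia and stored frozen. BUN was measured later by a modified urease indophenol method. Results are mean ± SD, mg/100 mL blood, compared with untreated controls.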

Test [2] has as its system Mus musculus. Kind of test: Effect on kidney weight in ICR mice was determined after intraperitoneal administration on day 6. Type of test: functional, organism-based. A digest of the protocol:
(§2)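 ICR mice (25-30 weeks, 39 ± 4 g), 5-6 per group, given one ip dose of 0.043 mmol/kg, equimolar to 13 mg/kg cis-DDP. Body and kidney weights were taken on days 3, 6 and 9 and compared with untreated controls. Weights are paired, mean ± SD.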

Test [3] relates to L1210. Kind of test: Median survival time (MST) of mice bearing L1210 cells was determined at a dose of 100 mg/kg x 2 days administered ip. The following applies: Mus musculus. Further details: dose 100 mg/kg. Type of test: functional, organism-based. A digest of the protocol: (§3)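 (BALB/c × DBA/2)F1 mice (20 g) were implanted ip with 10^4 L1210 cells. Compounds in saline (0.2 mL) were given ip on days 1 and 5; doses above 100 mg/kg were homogenized with Nikkol (7× by weight). Activity was scored as median survival time of treated mice and expressed as T/C, the ratio of treated to control median survival time.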

Test [4] relates to Mus musculus. Kind of test: Effect on body weight in ICR mice was determined after intraperitoneal administration on day 6. Type of test: functional, organism-based. A digest of the protocol:
as §2

The test system of test [5] is Mus musculus. Kind of test: Effect on body weight in ICR mice was determined after intraperitoneal administration on day 9. Type of test: functional, organism-based. A digest of the protocol:
as §2

Test [6] has as its system Mus musculus. Kind of test: Effect on kidney weight in ICR mice was determined after intraperitoneal administration on day 9. The class given is functional, organism-based. Put shortly:
as §2

Test [7] concerns L1210. The test is described as follows: Median survival time (MST) of mice bearing L1210 cells was determined at a dose of 10 mg/kg x 2 days administered ip. Type of test: functional, organism-based. Further details: dose 10 mg/kg. The following applies: Mus musculus. Put shortly:
as §3

The subject of test [8] is Mus musculus. Kind of test: Effect on body weight in ICR mice was determined after intraperitoneal administration on day 3. Type of test: functional, organism-based. A digest of the protocol:
as §2

Test [9] has as its system L1210. The test is described as follows: Median survival time (MST) of mice bearing L1210 cells was determined at a dose of 200 mg/kg x 2 days administered ip. Further details: dose 200 mg/kg. The note with it: Mus musculus. Type of test: functional, organism-based. Put shortly:
as §3

Test [10] concerns Mus musculus. The test is described as follows: Blood urea nitrogen values in ICR mice after intraperitoneal administration at an equivalent molar dose of the LD50 of […](13 mg/kg) on day 6. Type of test: functional, organism-based. A digest of the protocol:
as §1

Test [11] has as its system Mus musculus. Kind of test: Effect on kidney weight in ICR mice was determined after intraperitoneal administration on day 3. The class given is functional, organism-based. A digest of the protocol:
as §2

Test [12] relates to L1210. The test is described as follows: Median survival time (MST) of mice bearing L1210 cells was determined at a dose of 300 mg/kg x 2 days administered ip; Toxic. Type of test: functional, organism-based. Further details: dose 300 mg/kg. The note with it: Mus musculus. Put shortly:
as §3

In test [13] the test system is L1210. Kind of test: Ratio of median survival time of the mice bearing L1210 cells in treated(T) vs. control(C) at a dose of 10 mg/kg x 2 days. The following applies: Mus musculus. Type of test: functional, organism-based. Also on record: dose 10 mg/kg. A digest of the protocol:
as §3

Test [14] has as its system L1210. The test is described as follows: Ratio of median survival time of the mice bearing L1210 cells in treated(T) vs. control(C) at a dose of 50 mg/kg x 2 days. Also on record: dose 50 mg/kg. Type of test: functional, organism-based. The note with it: Mus musculus. Put shortly:
as §3

Test [15] has as its system L1210. The test is described as follows: Ratio of median survival time of the mice bearing L1210 cells in treated(T) vs. control(C) at a dose of 200 mg/kg x 2 days. Type of test: functional, organism-based. The note with it: Mus musculus. Further details: dose 200 mg/kg. Put shortly: as §3
The test system of test [16] is L1210. Kind of test: Ratio of median survival time of the mice bearing L1210 cells in treated(T) vs. control(C) at a dose of 25 mg/kg x 2 days. Type of test: functional, organism-based. Further details: dose 25 mg/kg. The following applies: Mus musculus. A digest of the protocol:
as §3

Test [17] concerns L1210. Kind of test: Ratio of median survival time of the mice bearing L1210 cells in treated(T) vs. control(C) at a dose of 100 mg/kg x 2 days. Type of test: functional, organism-based. Further details: dose 100 mg/kg. The following applies: Mus musculus. A digest of the protocol:
as §3

Test [18] concerns Mus musculus. Kind of test: Blood urea nitrogen values in ICR mice after intraperitoneal administration at an equivalent molar dose of the LD50 of […](13 mg/kg) on day 9. The class given is functional, organism-based. Put shortly:
as §1

Test [19] concerns L1210. The test is described as follows: Median survival time (MST) of mice bearing L1210 cells was determined at a dose of 25 mg/kg x 2 days administered ip. Type of test: functional, organism-based. Further details: dose 25 mg/kg. The following applies: Mus musculus. A digest of the protocol:
as §3

Test [20] has as its system L1210. The test is described as follows: Median survival time (MST) of mice bearing L1210 cells was determined at a dose of 50 mg/kg x 2 days administered ip. Type of test: functional, organism-based. Further details: dose 50 mg/kg. The note with it: Mus musculus. A digest of the protocol:
as §3

The test system of test [21] is L1210. The test is described as follows: In vitro inhibition of L1210 (murine leukemia) cell growth. The class given is functional, cell-based, Mus musculus. A digest of the protocol: (§4)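 L1210 cells (10^5 in 1 mL) were grown in RPMI 1640 with 10% FCS and kanamycin, at 37 °C in CO2, for 48 h. Compounds were heated at 110 °C for 8 h, dissolved in medium and tested at ≥6 concentrations. Viability was scored by 0.17% Trypan blue exclusion against drug-free controls. IC50 was the concentration halving living cell number, taken from the log-probit dose-response curve.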

Test [22] deals with L1210. Kind of test: Median survival time (MST) of mice bearing L1210 cells was determined at a dose of 114 mg/kg x 2 days administered ip. Type of test: functional, Mus musculus. A digest of the protocol:
(§5)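 (BALB/c x DBA/2)F1 mice, 20 g, implanted ip with 10^4 L1210 cells. Test samples in saline (0.2 mL) given ip on days 1 and 5 after tumor inoculation; doses above 100 mg/kg homogenized with Nikkol (7 times by weight) as vehicle. Activity from median survival time of treated group versus control group (T/C).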

The test system of test [23] is L1210. Kind of test: Ratio of median survival time of the mice bearing L1210 cells in treated(T) vs. control(C) at a dose of 2 mg/kg x 2 days. The class given is functional, Mus musculus. A digest of the protocol: as §5
The subject of test [24] is L1210. The test is described as follows: Median survival time (MST) of mice bearing L1210 cells was determined at a dose of 2 mg/kg x 2 days administered ip. Type of test: functional, Mus musculus. Put shortly: as §5
For test [25], the system named is L1210. Kind of test: In vitro inhibitory effect on growth of L1210 cells; (10E-6). Type of test: functional, cell-based. The note with it: Mus musculus. Put shortly: as §4
The subject of test [26] is L1210. Kind of test: Ratio of median survival time of the mice bearing L1210 cells in treated(T) vs. control(C) at a dose of 114 mg/kg x 2 days. Type of test: functional, Mus musculus. Put shortly:
as §5

The test system of test [27] is L1210. Kind of test: Median survival time (MST) of mice bearing L1210 cells was determined at a dose of 59 mg/kg x 2 days administered ip; Toxic. The class given is functional, organism-based. Also on record: dose 59 mg/kg. The following applies: Mus musculus. A digest of the protocol: as §3
Test [28] has as its system L1210. The test is described as follows: Median survival time (MST) of mice bearing L1210 cells was determined at a dose of 2 mg/kg x 2 days administered ip; Toxic. Type of test: functional, organism-based. The note with it: Mus musculus. Also on record: dose 2 mg/kg. Put shortly: as §3
Test [29] relates to L1210. The test is described as follows: Ratio of median survival time of the mice bearing L1210 cells in treated(T) vs. control(C) at a dose of 300 mg/kg x 2 days. Also on record: dose 300 mg/kg. The following applies: Mus musculus. Type of test: functional, organism-based. A digest of the protocol: as §3
Test [30] has as its system L1210. The test is described as follows: Median survival time (MST) of mice bearing L1210 cells was determined at a dose of 300 mg/kg x 2 days administered ip. The class given is functional, organism-based. Also on record: dose 300 mg/kg. The note with it: Mus musculus. A digest of the protocol: as §3
Where [31] appears, read: Mus musculus, L1210, read-out: IC50.

By T/C is commonly meant the result in the treated group divided by that in the control group, in per cent. Broadly, the IC50 is the concentration that gives 50% inhibition.

Several values for one entry are separate records, joined by “and”; a condition that tells them apart may be missing. Equal values may be shown once.

“3-amino-2'-deoxycytidine-dichloroplatinum (II)”: the Blood urea nitrogen turned out to be 27.2 mg 100ml-1 in the test with Mus musculus [1], 28 mg 100ml-1 with Mus musculus [10] and 26 mg 100ml-1 with Mus musculus [18]. The Kidney weight in the test with Mus musculus [2] was 654; in the test with Mus musculus [6] it was 634; with Mus musculus [11] it was 626. The MST in the test with L1210 [3] is 14.5 days; in the test with L1210 [7], 10 days; with L1210 [9], 8.5 days; with L1210 [12], “Toxic”; with L1210 [19], 10.5 days; in the test with L1210 [20] it was 13 days. Besides, the Body weight came out at 39.3 in the test on Mus musculus [4], 35.5 with Mus musculus [5] and 38.3 in the test on Mus musculus [8]. Also, the T/C was determined as 125% in the test with L1210 [13]; 162% in the test with L1210 [14]; 106% in the test with L1210 [15]; 131% in the test with L1210 [16]; 181% in the test on L1210 [17].
As for 3-aminotubercidin-dichloroplatinum (II), the IC50 with L1210 [21] (l1210) stood at 4.9 µg/mL; in the test on L1210 [21] (l1210, read-out: IC50) it was 8.96 µM.
For the molecule `N=c1ccn([C@H]2C[C@H](O)[C@@H](CO)O2)c(=O)n1N`, in the test with L1210 [21] (setting [31]), the IC50 is 2000 µg/mL and 7.18 mM.
In the case of `N=c1c2ccn(C3O[C@H](CO)[C@@H](O)[C@H]3O)c2ncn1N` (stereo not given in full), the MST with L1210 [22] is 9.5 days; in the test with L1210 [24] it was 11 days. Also, the T/C amounted to 110% in the test on L1210 [23] and 95% in the test on L1210 [26]. For the same molecule, the IC50 was determined as 8.5 µM in the test on L1210 [25] and 2.7 µg/mL with L1210 [21] (setting [31]).
As for “3-aminocytidine-dichloroplatinum (II) [listing 1 of 2 here]”, the IC50 is 64 µg/mL in the test with L1210 [21] (l1210) and 122 µM in the test on L1210 [21] (l1210, read-out: IC50).
For the molecule `N=c1ccn([C@@H]2O[C@H](CO)[C@@H](O)[C@H]2O)c(=O)n1N`, in the test with L1210 [21] (setting [31]), the IC50 is 400 µg/mL and 1.36 mM.
“3-amino-2'-deoxycytidine hydrochloridecis-DDP”: the MST result in the test on L1210 [27] and in the test on L1210 [28] was “Toxic” in each case.
On to “3-aminocytidine-dichloroplatinum (II) [listing 2 of 2 here]”, for which the values for the Blood urea nitrogen in the test on Mus musculus [1], in the test with Mus musculus [10] and with Mus musculus [18] were 22 mg 100ml-1, 26.3 mg 100ml-1 and 28.7 mg 100ml-1, respectively. The Kidney weight with Mus musculus [2] amounted to 637; in the test with Mus musculus [6], 571; in the test with Mus musculus [11], 545. In addition, the MST with L1210 [3] stood at 10.5 days; with L1210 [7] it was 9.5 days; with L1210 [9] it was 11 days; with L1210 [30], 11 days; in the test on L1210 [19] it was 10 days; with L1210 [20], 10 days. In addition, the values for the Body weight in the test on Mus musculus [4], in the test on Mus musculus [5] and in the test with Mus musculus [8] were 39.9, 36.5 and 35.6, respectively. The T/C in the test with L1210 [29] came to 138%; in the test with L1210 [13] it was 119%; in the test with L1210 [14], 125%; in the test with L1210 [15], 138%; with L1210 [16], 125%; with L1210 [17], 131%.
